For series [1], the target named is T1, Corticotropin-releasing factor receptor 1 (Homo sapiens, UniProt P34998).
T1 sequence (P34998 whole entry): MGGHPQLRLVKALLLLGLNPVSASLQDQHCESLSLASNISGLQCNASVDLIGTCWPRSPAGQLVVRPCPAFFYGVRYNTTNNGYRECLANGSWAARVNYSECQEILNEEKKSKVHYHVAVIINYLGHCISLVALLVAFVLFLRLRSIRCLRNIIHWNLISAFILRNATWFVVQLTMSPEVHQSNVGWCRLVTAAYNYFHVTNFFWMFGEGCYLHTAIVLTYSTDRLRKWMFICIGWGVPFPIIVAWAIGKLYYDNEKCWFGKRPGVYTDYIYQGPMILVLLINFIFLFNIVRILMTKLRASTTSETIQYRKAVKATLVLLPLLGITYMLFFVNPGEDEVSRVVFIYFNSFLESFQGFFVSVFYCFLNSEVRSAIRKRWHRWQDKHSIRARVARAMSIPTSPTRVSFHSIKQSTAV
As to the kind of experiment: Displacement of [125I]-CRF from human CRF1 receptor expressed in CHO-K1 cells after 2 hrs by gamma counting. In kind it is cell-based. The procedure, abridged:
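Crude membranes were made from CRF1-expressing CHO-K1 cells in 50 mmol/l Tris-HCl with 10 mmol/l MgCl, 2 mmol/l EDTA and aprotinin. Membranes were incubated with 125I human/rat CRF (0.5 nmol/l solution added) and test compound (1~10000 nmol/L) for 2 h at room temperature. Bound and free ligand were separated by centrifugation and the pellet washed with PBS/0.01% Triton X-100, then gamma-counted. Nonspecific binding was defined with 1 µmol/l unlabeled CRF. IC50 was taken from concentration–response curves.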

Series [2] addresses T1, Corticotropin-releasing factor receptor 1. As to the kind of experiment: Antagonist activity at human CRF1 receptor expressed in CHO-K1 cells assessed as inhibition of CRF-induced cAMP accumulation after 15 mins by cAMP enzyme immunoassay. In kind it is functional, cell-based. Put shortly: (§1)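 CRF1-expressing CHO-K1 cells seeded at 1×10^4 cells/well and cultured overnight. Cells were washed with F-12 and preincubated 10 min at 37 °C in F-12 containing 1 mmol/l IBMX. Test compound (1–10000 nmol/l) was then added together with CRF (10 nmol/l in the added medium). After 15 min at 37 °C, intracellular cAMP was measured by enzyme immunoassay. IC50 was taken from concentration–response curves.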

Series [3] deals with T2, Corticotropin-releasing factor receptor 1 (Rattus norvegicus, UniProt P35353).
T2 sequence (P35353 whole entry): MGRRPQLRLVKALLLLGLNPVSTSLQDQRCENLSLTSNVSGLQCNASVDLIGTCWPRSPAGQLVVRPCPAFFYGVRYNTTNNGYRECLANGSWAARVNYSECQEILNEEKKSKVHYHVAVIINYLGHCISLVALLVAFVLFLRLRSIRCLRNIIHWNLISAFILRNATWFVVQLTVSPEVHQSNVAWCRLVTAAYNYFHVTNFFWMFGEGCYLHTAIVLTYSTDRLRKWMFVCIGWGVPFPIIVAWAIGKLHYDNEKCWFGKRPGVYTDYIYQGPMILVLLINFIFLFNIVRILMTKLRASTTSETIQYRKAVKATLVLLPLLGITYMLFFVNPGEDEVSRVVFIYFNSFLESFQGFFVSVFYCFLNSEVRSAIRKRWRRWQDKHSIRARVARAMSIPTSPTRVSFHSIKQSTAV
As to the kind of experiment: Antagonist activity at rat CRF1 receptor expressed in CHO-K1 cells assessed as inhibition of CRF-induced cAMP accumulation after 15 mins by cAMP enzyme immunoassay. In kind it is functional, cell-based. Put shortly: as §1

In another series the test system is Rattus norvegicus. As to the kind of experiment: Anxiolytic activity against swim-stress-induced anxiety like behavior in Sprague-Dawley rat assessed as increase in spent time in open arms at 10 mg/kg, po administered 1 hr before stress-challenge by elevated plus-maze test. In kind it is functional, organism-based. Further details: dose 10 mg/kg. The procedure, abridged: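 Male Sprague-Dawley rats (230–280 g) were dosed orally with compound in 0.5% MC, and tested 1 h after dosing. Rats were then placed on the elevated plus-maze (50 cm high) and video-tracked for 5 min for time in and entries into open arms. Results are mean ± S.E., n=16; vehicle vs drug by Dunnett test.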

The nature of series [4]: AUC (0 to infinity) in rat at 1 mg/kg, iv. In kind it is ADME, organism-based. Also on record: dose 1 mg/kg, route intravenous, time infinity. To be noted: plasma. Put shortly:
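Single iv dose of 1 mg/kg in saline containing 30% HP-β-CD (w/v), given to fasted male rats (n = 4). Plasma stored at -70 °C. AUC derived from the plasma concentration time course.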

Series [5] is described as follows: AUC (0 to infinity) in rat at 10 mg/kg, po. In kind it is ADME, organism-based. Also on record: time infinity, dose 10 mg/kg, route oral. To be noted: plasma. Put shortly: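 Single oral dose of 10 mg/kg in saline containing 0.5% MC (w/v), given to fasted male rats (n = 4). Heparinized jugular vein blood taken at 1, 2, 4, 6, 8, 24, 48, 72 h. Plasma stored at -70 °C. AUC to infinity derived from the plasma concentration time course.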

The nature of series [6]: Tmax in rat at 10 mg/kg, po. Further details: dose 10 mg/kg, route oral. As to conditions: in vivo. Type of series: ADME, organism-based. The procedure, abridged: (§2)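 Fasted male rats (n = 4) received 1 mg/kg iv in saline/30% HP-β-CD or 10 mg/kg po in saline/0.5% MC. Jugular blood was sampled up to 72 h, and plasma obtained by centrifugation and stored at -70 °C. AUC, Cmax, Tmax, T1/2, Vss and CL were derived from plasma concentration–time courses. F = dose-normalized AUCpo/AUCiv ×100.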

Series [7] can be described thus: Cmax in rat at 10 mg/kg, po. Further details: dose 10 mg/kg, route oral. As to conditions: in vivo. Type of series: ADME, organism-based. The procedure, abridged:
as §2

The nature of series [8]: Total clearance in rat at 1 mg/kg, iv. Type of series: ADME, organism-based. Also on record: dose 1 mg/kg, route intravenous. To be noted: in vivo. Put shortly:
as §2

Series [9] is described as follows: Half life in rat at 1 mg/kg, iv. In kind it is ADME, organism-based. Further details: dose 1 mg/kg, route intravenous. As to conditions: in vivo. Put shortly:
as §2

Series [10] is described as follows: Half life in rat at 10 mg/kg, po. Type of series: ADME, organism-based. Also on record: dose 10 mg/kg, route oral. As to conditions: in vivo. The procedure, abridged: as §2
The nature of series [11]: Volume of distribution at steady state in rat at 1 mg/kg, iv. Type of series: ADME, organism-based. Further details: dose 1 mg/kg, route intravenous. As to conditions: in vivo, read-out: Vdss. Put shortly:
as §2

The nature of series [12]: Oral bioavailability in rat at 10 mg/kg. To be noted: in vivo. In kind it is ADME, organism-based. The procedure, abridged:
as §2

Series [13] can be described thus: Ratio of drug level in brain to plasma in rat at 10 mg/kg, po after 1 hr. Type of series: ADME, organism-based. Also on record: dose 10 mg/kg, route oral. To be noted: read-out: BPR. The procedure, abridged: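 Rats were dosed orally at 10 mg/kg. Kp was calculated as brain content divided by plasma concentration, 1.0 h after dosing.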

Calls of active or inactive are those of the source. No cut-off for these calls is given here.

As for `CCc1cc(Cl)ccc1Nc1nc2ccnn2c2c1ccn2C(CC)CC`, in series [1], the IC50 worked out at 4.7 nM. The EC50 in series [2] was 3.9 nM.
On to `CCCN(CCC)c1cc(N(C)c2ccc(OC)cc2Cl)nc2ccnn12`, for which, in series [1], the IC50 came to 20 nM. In addition, the EC50 in series [2] came out at 97 nM.
On the same counts, the results for `CCCN(CCC)c1cc(Nc2ccc(OC)cc2Cl)nc2ccnn12` are 61 nM and 53 nM.
In series [1], `CCCN(CCC)c1c(C)c(Nc2ccc(OC)cc2Cl)nc2ccnn12` gave an IC50 of 8 nM. Moreover, the EC50 in [2] was 4 nM; in series [3] it was 81 nM. The outcome in the series on Rattus norvegicus was Active. Also, the AUC(0-inf) came to 96 ng·h/mL in [4] and 153 ng·h/mL in series [5]. Further, in series [6], the Tmax turned out to be 4 h. Further, in [7], the Cmax amounted to 27.4 ng/mL. In series [8], this molecule showed a clearance of 186 mL/min/kg. For the same molecule, the half-life is 1.7 h in series [9] and 3.4 h in series [10]. Further, in [11], the Vd came to 14.4 L/kg. The molecule also had a bioavailability in series [12] of 16%. Further, in series [13], the Kp at 1 h was 6.2.
As to `CCc1ccc(Oc2nc3ccnn3c3c2ccn3C(CC)CC)c(OC)c1`, the IC50 in series [1] came out at 7 nM. For the same molecule, in series [2], the EC50 worked out at 5.6 nM.
`CCCN(CCC)c1c(C2CCCC2)c(Nc2ccc(OC)cc2Cl)nc2ccnn12` displayed an IC50 in series [1] of 308 nM.
`CCC(CC)Nc1c(C)c(Nc2ccc(OC)cc2Cl)nc2ncnn12` came in with an IC50 in series [1] of 16 nM. In series [2], the EC50 was found to be 58 nM.
In turn, `CCC(CC)n1ccc2c(Cc3c(C)cc(C)cc3C)nc3ccnn3c21` returned an IC50 in [1] of 7.1 nM. Moreover, in [2], the EC50 was 32.2 nM.
For `CCCCc1c(Nc2ccc(OC)cc2Cl)nc2ccnn2c1N(CCC)CCC`, the IC50 in series [1] was 340 nM.
For `CCC(CC)Nc1cc(N(C)c2ccc(OC)cc2Cl)nc2ncnn12`, in series [1], the IC50 was found to be 42 nM. Further, the EC50 in [2] came out at 367 nM.
On the same counts, the results for `CCCN(CCC)c1nc(N(C)c2ccc(OC)cc2Cl)nc2ccnn12` are 20 nM and 26 nM.
The corresponding values for `CCC(CC)Nc1c(C)c(Nc2ccc(OC)cc2Cl)nc2ccnn12` are 7.4 nM and 7.4 nM.
On the same counts, the results for `CCCN(CCC)c1cc(N(CC)c2ccc(OC)cc2Cl)nc2nccn12` are 42 nM and 76 nM.
`CCCc1c(Nc2ccc(OC)cc2Cl)nc2ccnn2c1N(CCC)CCC` displayed an IC50 in series [1] of 32 nM. In addition, in series [2], the EC50 came to 95 nM.
The corresponding values for `C=C(C)CN(c1cc(N(CCC)CCC)n2nccc2n1)c1ccc(OC)cc1Cl` are 76.7 nM and 856 nM.
On to `CCCN(CCC)c1cc(N(C)c2ccc(OC)cc2Cl)nc2ncnn12`, for which, in series [1], the IC50 came to 33 nM. Moreover, the EC50 in series [2] came to 889 nM.
On the same counts, the results for `CCCN(CCC)c1c(C(C)C)c(Nc2ccc(OC)cc2Cl)nc2ccnn12` are 113 nM and 234 nM.
The corresponding values for `CCC(CC)n1ccc2c(Nc3ccc(OC)cc3Cl)nc3ccnn3c21` are 3.2 nM and 0.7 nM.
For the molecule `CCC(CC)Nc1cc(Nc2ccc(OC)cc2Cl)nc2ccnn12`, in series [1], the IC50 was 14 nM. In addition, in [2], the EC50 is 113 nM.
On the same counts, the results for `C=CCN(c1cc(N(CCC)CCC)n2nccc2n1)c1ccc(OC)cc1Cl` are 4.4 nM and 28.9 nM.
Take `CCCN(CCC)c1cc(N(CC2CC2)c2ccc(OC)cc2Cl)nc2ccnn12`: the IC50 in [1] turned out to be 213 nM.
In turn, `CCCN(CCC)c1cc(N(COC)c2ccc(OC)cc2Cl)nc2ccnn12` registered an IC50 in series [1] of 15 nM. Further, the EC50 in series [2] was 4.4 nM.
On the same counts, the results for `CCC(CC)n1ccc2c(Nc3c(C)cc(C)cc3C)nc3ccnn3c21` are 6.1 nM and 4.1 nM.
For `CCCN(CCC)c1cc(N(C)c2ccc(OC)cc2Cl)nc2nccn12`, the IC50 in [1] was 67 nM.
As to `CCCN(CCC)c1c(C)c(Nc2ccc(OC)cc2Cl)nc2nccn12`, the IC50 in series [1] came out at 12 nM. Also, the EC50 in series [2] is 46 nM.
The corresponding values for `CCCN(CCC)c1c(C)c(Nc2ccc(OC)cc2Cl)nc2ncnn12` are 8 nM and 9 nM.
For the molecule `CCCN(CCC)c1cc(N(CC)c2ccc(OC)cc2Cl)nc2ccnn12`, the IC50 in series [1] came to 31.6 nM. Also, the EC50 in series [2] was determined as 18.6 nM.
On the same counts, the results for `CCc1cc(OC)ccc1Nc1nc2ccnn2c2c1ccn2C(CC)CC` are 2.4 nM and 3.5 nM.
The corresponding values for `CCCN(CCC)c1c(OC)c(Nc2ccc(OC)cc2Cl)nc2ccnn12` are 13 nM and 883 nM.
Molecule `CCCN(CCC)c1cc(N(CCOC)c2ccc(OC)cc2Cl)nc2ccnn12` displayed a 50% inhibitory concentration (IC50) in [1] of 680 nM.
Regarding `CCCN(CCC)c1cc(N(CCC)c2ccc(OC)cc2Cl)nc2ccnn12`, the IC50 in series [1] amounted to 418 nM. Moreover, in series [2], the EC50 was 75.7 nM.
`CCCN(CCC)c1c(CC)c(Nc2ccc(OC)cc2Cl)nc2ccnn12` yielded an IC50 in series [1] of 4.2 nM. Further, in series [2], the EC50 was 8.6 nM.

The record behind these values is ChEMBL document CHEMBL1828587, “Pyrazolo[1,5-a]pyrimidines, triazolo[1,5-a]pyrimidines and their tricyclic derivatives as corticotropin-releasing factor 1 (CRF₁) receptor antagonists” (Bioorg Med Chem, 2011).
